Experimental data as given in ChEMBL document CHEMBL4266041, “Hydroxybiphenylamide GroEL/ES Inhibitors Are Potent Antibacterials against Planktonic and Biofilm Forms of Staphylococcus aureus” (J Med Chem, 2018).
The source made the active and inactive calls. The calls are words filed in the database; no cut-off is given here.

Legend:
E. coli GroEL/ES [1] = target: T1, E. coli GroEL/ES (Escherichia coli, UniProt P0A6F5); assay: Inhibition of Escherichia coli GroEL expressed in Escherichia coli DH5alpha/Escherichia coli GroES expressed in Escherichia coli BL21 (DE3) assessed as reduction in GroEL/GroES-mediated denatured MDH refolding after 20 to 40 mins by spectrometric analysis
How it was run: (§1)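 Uses E. coli GroEL/ES with a denatured MDH or rhodanese reporter. GroEL first forms a binary complex with the denatured reporter. Refolding is started by adding ATP and GroES, then reporter enzyme activity is read. DMSO is the negative control. IC50 values from replicate curves are log-averaged after ROUT outlier screening.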

E. coli GroEL/ES [2] = target: T1, E. coli GroEL/ES; assay: Inhibition of Escherichia coli GroEL expressed in Escherichia coli DH5alpha/Escherichia coli GroES expressed in Escherichia coli BL21 (DE3) assessed as reduction in GroEL/GroES-mediated denatured rhodanese refolding after 45 mins by spectrometric analysis; how it was run: as §1
Staphylococcus aureus [3] = assay: Antibacterial activity against Staphylococcus aureus ATCC 25923 after 6 to 8 hrs by bacterial proliferation assay; assay type: functional, organism-based
[4] = target: T2, Thiosulfate sulfurtransferase (Homo sapiens, UniProt Q16762); assay: Inhibition of refolded rhodanese (unknown origin) preincubated with Escherichia coli GroEL/GroES for 60 mins in absence of compound followed by compound addition by spectrometric analysis
T2 sequence (Q16762 whole entry): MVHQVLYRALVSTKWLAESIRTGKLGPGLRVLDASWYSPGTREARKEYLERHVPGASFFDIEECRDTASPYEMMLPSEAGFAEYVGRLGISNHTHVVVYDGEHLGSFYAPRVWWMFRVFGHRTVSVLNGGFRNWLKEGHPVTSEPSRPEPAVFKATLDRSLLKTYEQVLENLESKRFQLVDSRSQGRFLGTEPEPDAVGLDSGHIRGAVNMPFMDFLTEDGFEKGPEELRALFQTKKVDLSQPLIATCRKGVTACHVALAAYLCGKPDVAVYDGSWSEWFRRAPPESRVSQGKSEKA

[5] = Inhibition of refolded MDH (unknown origin) preincubated with Escherichia coli GroEL/GroES for 45 mins in absence of compound followed by compound addition and measured for 20 to 35 mins by spectrometric analysis
Enterococcus faecium = assay: Antibacterial activity against Enterococcus faecium ATCC 19434 after 24 hrs by bacterial proliferation assay; assay type: functional, organism-based; conditions: ATCC 19434, 24 h
Staphylococcus aureus [6] = assay: Antibacterial activity against methicillin-resistant Staphylococcus aureus ATCC BAA-44 after 6 to 8 hrs by bacterial proliferation assay; assay type: functional, organism-based; conditions: Staphylococcus aureus, ATCC BAA-44
Klebsiella pneumoniae = assay: Antibacterial activity against Klebsiella pneumoniae ATCC 13883 after 6 to 8 hrs by bacterial proliferation assay; assay type: functional, organism-based
How it was run: (§2)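 Bacterial growth inhibition in liquid culture. The highest concentration tested was 100 µM. The mean was back-calculated from the average log value. Values above the top concentration were set 0.1 log unit higher.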

Acinetobacter baumannii = assay: Antibacterial activity against Acinetobacter baumannii ATCC 19606 after 24 hrs by bacterial proliferation assay; assay type: functional, organism-based; conditions: ATCC 19606 = CIP 70.34 = JCM 6841, 24 h; how it was run: as §2
Pseudomonas aeruginosa = assay: Antibacterial activity against Pseudomonas aeruginosa ATCC 10145 after 24 hrs by bacterial proliferation assay; assay type: functional, organism-based; conditions: ATCC 10145, 24 h; how it was run: as §2
Enterobacter cloacae = assay: Antibacterial activity against Enterobacter cloacae subsp. cloacae ATCC 13047 after 24 hrs by bacterial proliferation assay; assay type: functional, organism-based; conditions: subsp. cloacae ATCC 13047, 24 h; how it was run: as §2
[7] = Cytotoxicity against human THLE3 cells assessed as reduction in cell viability after 48 hrs by Alamar Blue reporter assay; conditions: for CC50: 48 h
HEK293 = assay: (§3) Cytotoxicity against HEK293 cells assessed as reduction in cell viability after 48 hrs by Alamar Blue reporter assay; conditions: human, hek293, 48 h
Staphylococcus aureus [8] = assay: Ratio of EC50 for bactericidal activity against Staphylococcus aureus Rosenbach ATCC 25923 in biofilms to EC50 for planktonic growth of Staphylococcus aureus Rosenbach ATCC 25923; assay type: functional
Staphylococcus aureus [9] = assay: Antibiofilm activity against Staphylococcus aureus Rosenbach ATCC 25923 after 24 hrs by crystal-violet based UV-Vis spectroscopy; assay type: functional, organism-based; conditions: Rosenbach ATCC 25923, 24 h
How it was run: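 ATCC 25923 colony grown overnight in TSB at 37°C with shaking, precultured 1 h in TSB + 0.5% glucose, then diluted to OD600 0.01. Incubated stagnant at 37°C for 24 h with compound (100 µM–46 nM, 3-fold, DMSO), alongside bacteria-free baseline plates. Wells washed, crystal violet stained 15 min, developed in MeOH:AcOH:H2O, A595.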

Staphylococcus aureus [10] = assay: Bactericidal activity against Staphylococcus aureus Rosenbach ATCC 25923 in biofilms preincubated for 24 hrs followed by compound wash out and measured after 24 hrs; assay type: functional, organism-based
How it was run: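 ATCC 25923 preculture (TSB + 0.5% glucose, OD600 0.01) grown stagnant 24 h at 37°C to form biofilm, without compound. Wells washed 3× with PBS, then fresh TSB added with compound (100 µM–46 nM, 3-fold, DMSO) for 24 h at 37°C. Washed again, then recovered in fresh TSB 24 h at 37°C.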

Staphylococcus aureus [11] = assay: Bactericidal activity against planktonic growth of Staphylococcus aureus Rosenbach ATCC 25923 preincubated for 24 hrs followed by compound wash out and measured after 24 hrs; assay type: functional, organism-based
[12] = Therapeutic index, ratio of CC50 for human THLE3 cells to EC50 for methicillin-resistant Staphylococcus aureus ATCC BAA-44; assay type: toxicity; conditions: read-out: Ratio CC50/EC50
How it was run: (§4)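 Ratio of human-cell CC50 to MRSA (ATCC BAA-44) EC50. […] EC50 comes from inhibition of MRSA proliferation in liquid culture. Replicate values were log-transformed, screened for outliers (ROUT, Q 10%), then averaged and back-calculated. Values above 100 µM were entered as 126 µM.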

[13] = Therapeutic index, ratio of CC50 for HEK293 cells to EC50 for methicillin-resistant Staphylococcus aureus ATCC BAA-44; assay type: toxicity; conditions: human, read-out: Ratio CC50/EC50; how it was run: as §4
HSP60/HSP10 = HSP60/HSP10 (Homo sapiens, UniProt P10809); assay: Inhibition of human N-terminal octa-His-tagged HSP60 expressed in Escherichia coli Rosetta(DE3) pLysS/human HSP10 expressed in Escherichia coli Rosetta(DE3) assessed as reduction in HSP60/HSP10-mediated denatured MDH refolding after 40 to 60 mins by spectrometric analysis
How it was run: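 Human HSP60/10 refolding of denatured MDH, run the same way as the GroEL/ES-dMDH assay. A binary complex of chaperonin and denatured MDH is formed, and refolding is started with ATP and HSP10. MDH activity is the read-out. DMSO is the negative control. IC50 values from replicate curves are log-averaged after ROUT outlier screening.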

[14] = as §3; conditions: human, HEK293 cells
Staphylococcus aureus [15] = assay: Antibacterial activity against methicillin-resistant Staphylococcus aureus ATCC BAA-44 precultured for 24 hrs passage with compound followed by subculture in presence of compound for 12 days serial passage; assay type: functional, organism-based
How it was run: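 Cells from the first well with OD600 >0.2 were sub-cultured 24 h in a fresh compound dilution series. Serial passage ran for 12 days, with EC50 determined after each passage. Averages are from triplicate analyses.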

T1 sequence (P0A6F5 whole entry, looked up): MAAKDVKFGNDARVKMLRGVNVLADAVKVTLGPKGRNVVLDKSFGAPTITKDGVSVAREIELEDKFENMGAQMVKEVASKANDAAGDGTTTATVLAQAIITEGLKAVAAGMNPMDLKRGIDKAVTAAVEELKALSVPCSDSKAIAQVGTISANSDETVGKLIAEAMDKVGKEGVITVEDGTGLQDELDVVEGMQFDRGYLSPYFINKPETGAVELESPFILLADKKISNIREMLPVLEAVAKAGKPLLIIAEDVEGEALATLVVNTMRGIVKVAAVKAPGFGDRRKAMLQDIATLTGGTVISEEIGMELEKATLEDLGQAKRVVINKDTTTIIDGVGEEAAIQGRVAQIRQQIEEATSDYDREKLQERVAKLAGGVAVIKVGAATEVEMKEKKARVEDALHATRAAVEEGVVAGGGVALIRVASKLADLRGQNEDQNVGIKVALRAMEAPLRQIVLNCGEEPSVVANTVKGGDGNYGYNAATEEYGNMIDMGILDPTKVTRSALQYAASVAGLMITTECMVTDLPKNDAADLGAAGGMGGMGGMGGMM
Sequence of HSP60/HSP10 (P10809 whole entry): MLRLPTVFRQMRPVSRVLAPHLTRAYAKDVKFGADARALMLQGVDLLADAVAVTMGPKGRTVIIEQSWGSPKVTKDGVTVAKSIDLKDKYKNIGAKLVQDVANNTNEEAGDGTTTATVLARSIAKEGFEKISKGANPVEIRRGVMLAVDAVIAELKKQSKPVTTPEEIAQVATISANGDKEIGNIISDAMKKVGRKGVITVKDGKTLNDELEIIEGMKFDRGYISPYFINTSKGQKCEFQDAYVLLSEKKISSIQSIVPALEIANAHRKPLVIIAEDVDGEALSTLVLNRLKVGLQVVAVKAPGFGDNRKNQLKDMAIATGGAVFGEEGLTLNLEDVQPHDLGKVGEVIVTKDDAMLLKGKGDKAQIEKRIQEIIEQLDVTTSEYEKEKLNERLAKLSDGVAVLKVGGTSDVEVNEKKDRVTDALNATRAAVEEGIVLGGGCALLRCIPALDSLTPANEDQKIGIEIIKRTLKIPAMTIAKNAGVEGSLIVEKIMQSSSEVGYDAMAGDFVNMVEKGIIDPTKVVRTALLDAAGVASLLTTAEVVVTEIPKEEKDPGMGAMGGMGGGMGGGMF
Sequence of HSP60/HSP10 (P61604 whole entry, further chain): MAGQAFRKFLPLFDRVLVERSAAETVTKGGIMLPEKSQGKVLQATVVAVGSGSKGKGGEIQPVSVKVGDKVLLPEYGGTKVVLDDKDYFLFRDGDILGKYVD

O=C(Nc1ccc(Sc2nc3ccccc3s2)cc1)c1cc(Br)cc(Br)c1O
IC50 (E. coli GroEL/ES [1]): 2.7 µM
IC50 (E. coli GroEL/ES [2]): 1.3 µM
EC50 (Staphylococcus aureus [3]): 0.44 µM
IC50 [4]: > 100 µM
IC50 [5]: 8.4 µM
EC50 (Enterococcus faecium): 0.88 µM
EC50 (Staphylococcus aureus [6]): 0.52 µM
EC50 (Klebsiella pneumoniae): > 100 µM
EC50 (Acinetobacter baumannii): > 100 µM
EC50 (Pseudomonas aeruginosa): > 100 µM
EC50 (Enterobacter cloacae): > 100 µM
CC50 [7]: 20 µM
CC50 (HEK293): 66 µM
Ratio EC50 (Staphylococcus aureus [8]): 5 - 15
EC50 (Staphylococcus aureus [9]): 0.54 µM
EC50 (Staphylococcus aureus [10]): 2.3 µM
EC50 (Staphylococcus aureus [11]): 0.44 µM
selectivity ratio [12]: > 50
selectivity ratio [13]: > 50

CCCCCCCCCC(=O)N[C@@H](Cc1c[nH]c2ccccc12)C(=O)NC(CC(N)=O)C(=O)N[C@@H](CC(=O)O)C(=O)N[C@@H]1C(=O)NCC(=O)N[C@@H](CCCN)C(=O)N[C@@H](CC(=O)O)C(=O)N[C@H](C)C(=O)N[C@@H](CC(=O)O)C(=O)NCC(=O)N[C@H](CO)C(=O)N[C@@H]([C@H](C)CC(=O)O)C(=O)N[C@@H](CC(=O)c2ccccc2N)C(=O)O[C@@H]1C (single isomer, unassigned) [DAPTOMYCIN]
IC50 (E. coli GroEL/ES [1]): > 100 µM
IC50 (E. coli GroEL/ES [2]): > 100 µM
EC50 (Staphylococcus aureus [3]): 0.68 µM
IC50 [4]: > 100 µM
IC50 [5]: > 63 µM
EC50 (Enterococcus faecium): 9.2 µM
EC50 (Staphylococcus aureus [6]): 1 µM
EC50 (Klebsiella pneumoniae): > 100 µM
EC50 (Acinetobacter baumannii): > 100 µM
EC50 (Pseudomonas aeruginosa): > 100 µM
EC50 (Enterobacter cloacae): > 100 µM
IC50 (HSP60/HSP10): > 100 µM
CC50 at 48 h ([7]; THLE3 cells): > 100 µM
CC50 at 48 h [14]: > 100 µM

O=C(Nc1ccccc1)c1cc(Br)cc(Br)c1O [METABROMSALAN]
IC50 (E. coli GroEL/ES [1]): 61 µM
IC50 (E. coli GroEL/ES [2]): > 100 µM
EC50 (Staphylococcus aureus [3]): 1.2 µM
IC50 [4]: > 100 µM
IC50 [5]: 51 µM
EC50 (Enterococcus faecium): > 100 µM
EC50 (Staphylococcus aureus [6]): 2 µM
EC50 (Klebsiella pneumoniae): > 100 µM
EC50 (Acinetobacter baumannii): > 100 µM
EC50 (Pseudomonas aeruginosa): > 100 µM
EC50 (Enterobacter cloacae): > 100 µM
CC50 [7]: 25 µM
CC50 (HEK293): 34 µM
selectivity ratio [12]: > 50
selectivity ratio [13]: > 50

O=C(Nc1cccc(Cl)c1)c1cc(Br)ccc1O
IC50 (E. coli GroEL/ES [1]): > 100 µM
IC50 (E. coli GroEL/ES [2]): > 100 µM
EC50 (Staphylococcus aureus [3]): 0.46 µM
IC50 [4]: > 100 µM
IC50 [5]: > 63 µM
EC50 (Enterococcus faecium): > 100 µM
EC50 (Staphylococcus aureus [6]): 0.53 µM
EC50 (Klebsiella pneumoniae): > 100 µM
EC50 (Acinetobacter baumannii): > 100 µM
EC50 (Pseudomonas aeruginosa): > 100 µM
EC50 (Enterobacter cloacae): > 100 µM
IC50 (HSP60/HSP10): > 100 µM
CC50 [7]: 4.1 µM
CC50 (HEK293): 15 µM
Activity (Staphylococcus aureus [15]): Active
Ratio EC50 (Staphylococcus aureus [8]): 5 - 15
EC50 (Staphylococcus aureus [9]): 0.44 µM
EC50 (Staphylococcus aureus [10]): 6.9 µM
EC50 (Staphylococcus aureus [11]): 0.46 µM

O=C(Nc1ccc(Sc2nc3ccccc3s2)c(Cl)c1)c1cc(Br)cc(Br)c1O
IC50 (E. coli GroEL/ES [2]): 1.5 µM
EC50 (Staphylococcus aureus [3]): 0.36 µM
IC50 [4]: > 100 µM
IC50 [5]: 6.8 µM
EC50 (Enterococcus faecium): 0.52 µM
EC50 (Staphylococcus aureus [6]): 0.55 µM
EC50 (Klebsiella pneumoniae): > 100 µM
EC50 (Acinetobacter baumannii): 66 µM
EC50 (Pseudomonas aeruginosa): > 100 µM
EC50 (Enterobacter cloacae): > 100 µM
CC50 [7]: 14 µM
CC50 (HEK293): 76 µM
Activity (Staphylococcus aureus [15]): Active
Ratio EC50 (Staphylococcus aureus [8]): 5 - 15
EC50 (Staphylococcus aureus [9]): 0.72 µM
EC50 (Staphylococcus aureus [10]): 2.4 µM
EC50 (Staphylococcus aureus [11]): 0.36 µM
selectivity ratio [12]: > 50
selectivity ratio [13]: > 50

O=C(Nc1cccc(Cl)c1)c1cc(Br)cc(Br)c1O
IC50 (E. coli GroEL/ES [1]): 24 µM
IC50 (E. coli GroEL/ES [2]): 47 µM
EC50 (Staphylococcus aureus [3]): 0.66 µM
IC50 [4]: > 100 µM
IC50 [5]: 27 µM
EC50 (Enterococcus faecium): 73 µM
EC50 (Staphylococcus aureus [6]): 1.1 µM
EC50 (Klebsiella pneumoniae): 95 µM
EC50 (Acinetobacter baumannii): 46 µM
EC50 (Pseudomonas aeruginosa): > 100 µM
EC50 (Enterobacter cloacae): 78 µM
CC50 [7]: 9.2 µM
CC50 (HEK293): 18 µM
selectivity ratio [12]: > 50
selectivity ratio [13]: > 50
